Screening data (PubChem)
PAD4 FP inh: human PAD4 inhibitors, primary screen, biochemical, fluorescence polarization, 1536-well format; recombinant PAD4, RCA probe fluorescence polarization; actives 0.41% (n = 330,000); AID 485272, 2010; inhibition, % at 6.36 µM; Protein-arginine deiminase type-4 (Homo sapiens), Q9UM07;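 active = percent inhibition above a cutoff equal to the mean of all tested compounds plus 3 SD, cut at about 15% in these data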;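 note: 0% = PAD4 with RCA probe and DMSO and 100% = probe without PAD4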
GSTO1 counter: inhibitors of recombinant GSTO1, primary screen, counter-screen for RBBP9 inhibitor project, biochemical, fluorescence polarization | activity-based probe fluorescence polarization | inhibition, % at 5.96 µM | actives 1.1% (n = 300,000) | AID 1974, 2009;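 active = inhibition above the campaign mean inhibition plus 3 SD, cut at about 35% in these data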;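 note: 0% = GSTO1-1 with DMSO and 100% = wells lacking GSTO1-1 enzyme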
UBC13 inh: UBC13 polyubiquitin chain formation inhibitors, primary screen, biochemical, TR-FRET, uHTS. Ubiquitin-conjugating enzyme E2 N (Homo sapiens), P61088. inhibition, % at 20 µM. actives 0.47% (n = 330,000). AID 485273, 2010; in the data active = inhibition above about 45%, passing the limit was not always enough; inconclusive = no clear call, values can overlap the other calls
Rin1 Abl inh: inhibitors of Rin1-Abl protein binding, primary screen, biochemical, TR-FRET. Tyrosine-protein kinase ABL1 (Homo sapiens) + Ras and Rab interactor 1 (Homo sapiens), …. actives 0.4% (n = 360,000). inhibition, % at 7.35 µM; in the data active = inhibition above about 5%, passing the limit was not always enough
Apaf1 inhib: inhibitors of human Apaf-1 apoptosome, primary screen, biochemical, DEVD-Rh110 fluorescence, uHTS; AID 489030, 2010; actives 0.71% (n = 330,000); inhibition, % at 20 µM; reconstituted apoptosome caspase-3 activity; active = inhibition of at least 40% at 20 µM;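 note: plate controls were DMSO wells for no effect and DEVD-CHO caspase inhibitor wells for full effect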
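Material: biochemical Apaf-1 apoptosome reconstitution. Medium: Hepes buffer, pH 7.5. Also added: cytochrome c activation, bis-DEVD rhodamine 110 substrate. Timing: 30 min compound preincubation, 50 min activation, room temperature. Measured by: rhodamine 110 fluorescence at Ex 480/Em 540 nm.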
UBC9 SUMO inh: inhibitors of in vitro SUMOylation cascade, primary screen, biochemical, HTRF, uHTS | SUMO-conjugating enzyme UBC9 (Homo sapiens), P63279 | HTRF SUMOylation assay, SAE1/SAE2 + UBC9 | inhibition, % at 35 µM | actives 0.36% (n = 290,000) | AID 2006, 2009; in the data active = inhibition above about 50%, passing the limit was not always enough; inconclusive = no clear call, values can overlap the other calls
Casp3 UBC13 ctr: CASP3 inhibitor validation, counterassay for project on UBE2N polyubiquitination blockers, biochemical, one dose | actives 4% (n = 1,400) | AID 488856, 2010 | Recombinant caspase-3, Caspase-Glo 3/7 luminescence, 60 min | shares compounds with UBC13 inh | inhibition, % at 20 µM;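 active = mean inhibition across replicates above about 26%, limit read from the data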;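 note: plate controls were DMSO with caspase-3 for no effect and DMSO wells lacking enzyme for full effect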
UBC13 confirm: UBC13 polyubiquitination inhibitors, single-point retest, confirmation, biochemical, TR-FRET, single concentration; actives 68% (n = 1,400); AID 488859, 2010; shares compounds with UBC13 inh; inhibition, % at 10 µM; in the data active = inhibition above about 45%; inconclusive = no clear call, values can overlap the other calls
An asterisk follows results filed as active; ? = inconclusive; nt = no result shown. Only some compounds are listed: those with a hit (about 2.2% of all), similar ones and a draw of the others.

SMILES | PAD4 FP inh | GSTO1 counter | UBC13 inh | Rin1 Abl inh | Apaf1 inhib | UBC9 SUMO inh | Casp3 UBC13 ctr | UBC13 confirm
C#CCOCCOCCOCCNc1nc(N2CCN(C(=O)CCCCCCCCCCNC(=O)[C@H]([C@@H](C)CC)n3cc(CCCCN=C(N)N)nn3)CC2)nc(N2CCN(C(=O)CCCCCCCCCCNC(=O)[C@@H]([C@H](C)O)n3cc(C)nn3)CC2)n1 | -6.0 | 0.9 | 123.1* | 14.1* | 44.9* | nt | -1.6 | 124.9*
Nc1c(C(=O)Nc2ccccc2)c2nc3ccccc3nc2n1CCCN1CCOCC1 | -3.4 | -23.2 | 64.1* | -0.8 | 33.7 | -24.2 | 4.5 | 54.5*
CCOc1cc2c(C#N)c(N3CCCC3)nc(N)c2c(N)n1 | 0.7 | -5.2 | -30.7 | 1.2 | 7.0 | nt | nt | nt
C#CCOCCOCCOCCNc1nc(N2CCN(C(=O)CCCCCCCCCCNC(=O)[C@@H](CCSC)n3cc(CCO)nn3)CC2)nc(N2CCN(C(=O)CCCCCCCCCCNC(=O)[C@H](CCCN=C(N)N)n3cc(C[C@@H](C)CC)nn3)CC2)n1 | -21.1 | -13.8 | 127.7* | 26.6* | 62.0* | nt | -4.7 | 123.0*
COc1ccc(CC(=O)NCc2ccccc2F)cc1S(=O)(=O)N1CCOCC1 | nt | nt | nt | 1.6 | nt | nt | nt | nt
CCCN(C(=O)CSCc1c(C)noc1C)c1c(N)n(Cc2ccccc2)c(=O)[nH]c1=O | 2.0 | -9.1 | -0.6 | 1.2 | 0.5 | nt | nt | nt
CC(Oc1cccc(Cl)c1)C(=O)NNC(=O)c1cccnc1 (configuration not stated) | -1.3 | nt | -3.6 | 2.0 | -1.4 | nt | nt | nt
COc1ccc(C(=O)Nn2c(SCC(=O)NCc3ccccc3)nc3ccccc3c2=O)cc1 | -2.5 | -2.4 | 52.2* | -3.4 | 8.3 | -3.3 | 2.6 | 58.3*
CN1CCN(c2nc3ccccc3nc2C(C#N)S(=O)(=O)c2ccccc2)CC1 (configuration not stated) | -4.5 | -3.0 | 3.8 | nt | -13.2 | 10.8 | nt | nt
CN(Cc1ccccc1)C(=O)CCSc1nc(-c2ccc3c(c2)OCO3)cc(C(F)(F)F)n1 | 0.1 | 2.3 | 45.6* | 0.5 | 22.9 | 1.4 | -2.3 | 42.5
COc1ccc(OC)c(/C=C/C(=O)OCC(=O)c2c(N)n(C)c(=O)n(C)c2=O)c1 | -5.1 | -16.2 | 45.8* | -3.0 | -4.9 | 15.7 | -4.3 | 43.1
Cc1ccc(C(=O)NC(C)c2ccccc2)cc1S(=O)(=O)N1CCOCC1 (configuration not stated) | -2.3 | 5.1 | -2.5 | 1.5 | 5.9 | 18.7 | nt | nt
COC(=O)c1cccc(NC(=O)Cc2coc3cc(OC)ccc23)c1 | -0.4 | -1.6 | 47.5* | -0.2 | -13.6 | -17.6 | -2.9 | 52.7*
COc1ccc(N2CCCC2)c(NC(=O)COc2ccccc2)c1 | 1.3 | 1.5 | -1.9 | 3.5 | 15.2 | -2.8 | nt | nt
O=c1c2sccc2[nH]c(=S)n1-c1ccccc1 | 1.5 | 6.4 | 64.6* | -1.4 | -22.3 | 13.6 | 1.9 | ?
Cc1cccc(N(C(=O)c2snc(C(N)=O)c2N)C(C(=O)NCC2CCCO2)c2cccs2)c1 (configuration not stated) | -1.5 | 3.0 | 62.1* | -0.8 | 12.9 | 6.7 | 1.2 | 71.1*
Cc1nc2ccccc2c2oc(C(=O)N3CCC(N4CCCCC4)CC3)cc12 | -4.9 | 3.8 | 61.3* | -1.3 | 24.9 | 9.7 | 0.2 | 43.6
